Compounds with a hit are over-represented: about 1.9% of the library has one in this group of screens.
Neddylation inh: cullin neddylation inhibition. 360,000 tested, 0.58% active. inhibition, % at 25 µM. AID 651699. TR-FRET cullin neddylation, biochemical. P61081+Q13564; in the data active = inhibition above about 36%
UBC13 inh: inhibitors of human UBC13 polyubiquitin chain formation; P61088; TR-FRET; inhibition, % at 20 µM; 330,000 tested, 0.47% active; AID 485273; in the data active = inhibition above about 45%, passing the limit was not always enough; inconclusive = no clear call, values can overlap the other calls
Target sequence (P61088 whole entry, looked up): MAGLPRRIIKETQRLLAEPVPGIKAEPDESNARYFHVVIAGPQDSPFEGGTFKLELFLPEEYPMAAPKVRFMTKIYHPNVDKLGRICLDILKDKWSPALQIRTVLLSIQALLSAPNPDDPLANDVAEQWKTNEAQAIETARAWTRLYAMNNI
SR-BI uptake up: enhances SR-BI lipid uptake from DiI-HDL. CHO ldlA[mSR-BI] cells, DiI-HDL uptake fluorescence, 3 h; 100 = double the neutral-control signal. activation, % at 12.5 µM. 320,000 tested, 0.096% active. AID 504775;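 active = mean replicate activation of at least 60% and every replicate at or above 60%; inconclusive = mean or all-replicate condition met, but not both; inactive = mean below 60% and not all replicates reaching 60%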
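system = CHO ldlA[mSR-BI] cells, LDL receptor-null, SR-BI overexpressing | medium = Ham's F12 with 0.5% BSA, HEPES 25 mM, pH 7.4 | probe or stimulus = DiI-HDL 10 µg/mL | compound dosing = single-point compound dose | incubation = compound exposure 3 h, 37 °C | technique = DiI fluorescence, bottom read | read-out = cell-associated DiI fluorescence as measure of HDL uptake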
SR-BI HDL uptake: mouse SR-BI HDL lipid transfer inhibition; Q61009; ldlA[mSR-BI] CHO cells, DiI-HDL uptake fluorescence, 3 h; inhibition, % at 12.5 µM; 320,000 tested, 0.96% active; AID 488896;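 active = mean replicate inhibition of at least 70% and a set share of replicates each scoring 70 or more; inconclusive = meets just one of the two criteria; inactive = fails both criteria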
Target sequence (Q61009 whole entry, looked up): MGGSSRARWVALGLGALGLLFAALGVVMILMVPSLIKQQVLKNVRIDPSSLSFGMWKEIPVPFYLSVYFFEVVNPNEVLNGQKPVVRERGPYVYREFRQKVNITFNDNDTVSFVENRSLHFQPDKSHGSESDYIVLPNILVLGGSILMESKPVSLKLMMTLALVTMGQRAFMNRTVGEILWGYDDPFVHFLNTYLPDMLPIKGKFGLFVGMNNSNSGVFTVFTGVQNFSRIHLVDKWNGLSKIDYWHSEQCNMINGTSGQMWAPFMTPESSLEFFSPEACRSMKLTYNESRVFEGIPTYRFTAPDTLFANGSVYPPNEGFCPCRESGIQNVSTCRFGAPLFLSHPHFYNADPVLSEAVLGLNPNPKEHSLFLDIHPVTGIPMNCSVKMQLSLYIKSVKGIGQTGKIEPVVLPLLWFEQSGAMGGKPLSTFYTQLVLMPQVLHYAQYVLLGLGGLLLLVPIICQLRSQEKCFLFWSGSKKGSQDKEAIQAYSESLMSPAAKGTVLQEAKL
Neddyl conf: cullin neddylation inhibition, confirmation; shares compounds with Neddylation inh; TR-FRET cullin neddylation biochemical assay; calls only at 25 µM; 1,800 tested, 13% active; AID 652217; in the data active = inhibition above about 40%;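 also: neddylation substrate is the cullin 1 ring ligase complex with SKP2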
Hits are given with their value; - = inactive; ? = inconclusive; . = no result shown; + = active, no number.

SMILES	Neddylation inh	UBC13 inh	SR-BI uptake up	SR-BI HDL uptake	Neddyl conf
O=C(CSc1nnc2ccc(-c3ccccc3)nn12)NCC1CCCO1 (stereo not given)	41.6	-	.	.	+
COc1cccc(/C=N/NC(=O)CSc2cccc3cccnc23)c1	46	-	-	-	-
C/C(=N\Nc1cc(C)nc(-c2ccccc2O)n1)c1ccccc1	.	-	-	-	.
COc1ccc(/C(C)=N/NC(=O)C2CC2)cc1	-	-	-	-	.
COc1ccc(-c2csc(NC(=O)CCCc3nc4ccccc4c(=O)[nH]3)n2)cc1OC	-	-	-	-	.
C#Cc1ccc(NC(=O)C2(C)CCN2C(=O)C2(c3ccccc3)CCCC2)cc1 (stereo not given)	-	.	.	.	.
CCOC(=O)C(=CNc1ccc(O)c(C(=O)OC)c1)C(=O)OCC	42.8	-	-	-	-
CC1(C)CC(NC(=O)c2cc(S(=O)(=O)N3CCOCC3)c(Cl)cc2Cl)CC(C)(C)N1	-	-	-	-	.
COc1cccc(-c2ccc(C#N)c(OC(=O)c3ccc(Cl)cc3)n2)c1	41	-	-	-	-
CCCS(=O)(=O)NC(=O)C1(C)CCCN(C(=O)c2cccc(C)c2C)C1 (stereo not given)	-	.	.	.	.
COC(CNC(=O)c1ccc2nc(-c3ccccc3)c(-c3ccccc3)nc2c1)OC	49	-	-	80	+
Cc1cc(C(=O)NCc2ccccc2)c(=O)[nH]c1C	53.0	-	-	-	+
O=C1c2ccccc2NC(c2ccccn2)N1c1ccc(Cl)cc1 (stereo not given)	41.9	-	-	-	.
NC(=O)NC(=O)CN1c2cccc3cccc(c23)S1(=O)=O	-	-	-	-	.
Cc1cc(N/C(=N/S(=O)(=O)c2ccc(F)cc2)c2ccccc2)n(-c2ccccc2)n1	52	-	-	-	-
Cc1cc(C)n2nc3ccccc3c2n1	42	-	-	-	-
CN1CCC(C)(C(=O)Nc2ccc3c(c2)OCCO3)C1 (stereo not given)	-	.	.	.	.
COc1ccc(OC)c(/C=N\NC(=O)CSc2nnc(CCCc3ccc(OC)c(C)c3)o2)c1	37	-	-	-	.
COCCCNc1nc(-c2ccc(Cl)cc2)nc2ccccc12	-	-	-	86	.
O=C(NCCCN1CCCC1=O)c1c(O)nc2ccccn2c1=O	41	-	-	-	-
Cc1cc2cc3c(cc2nc1SCC(=O)N1CCN(C(=O)c2ccco2)CC1)OCO3	-	-	-	-	.
COc1cc2cc(C(=O)N/N=C/c3ccc(F)cc3)[nH]c2cc1OC	40	-	-	-	-
CCC(CC)COC(=O)C1=C(C)NC(=O)NC1c1ccc2c(c1)OCO2 (stereo not given)	-	-	-	-	.
COC(=O)C1(C(=O)OC)C[C@H](c2cccs2)N(Cc2ccccc2OC)[C@@H]1c1ccc(F)cc1	-	.	.	.	.
c1cn2c(Nc3ccc4c(c3)OCCO4)c(-c3ccc(N4CCOCC4)cc3)nc2cn1	38	-	-	-	-
SMILES	Neddylation inh	UBC13 inh	SR-BI uptake up	SR-BI HDL uptake	Neddyl conf
CCCCCNCC(=O)Nc1cccc(C(=O)Nc2cccc(C(F)(F)F)c2)c1	-	-	-	-	.
NS(=O)(=O)c1ccc(-c2ccc(/C=N/Nc3ccc(C(=O)O)cc3)o2)cc1	43.2	-	.	.	-
OC(CNCC1CCCO1)Cn1c2ccccc2c2ccccc21 (stereo not given)	-	-	-	-	.
CCc1ccc(/C=N/NC(=O)c2cc(-c3ccccc3OC)nc3ccccc23)s1	-	-	.	.	.
O=C(Nc1sc2c(c1C(=O)NC1CCCCC1)CCC2)c1ccco1	.	-	-	75	.
COc1ccc(-c2csc(Nc3ncccc3C)n2)cc1	-	-	-	-	.
Nc1ccccc1C(=O)NN=Cc1cccnc1	-	.	.	.	.
COc1ccc(C(=O)Nc2ccc(NC(=O)c3ccccc3)cc2)cc1S(=O)(=O)N1CCOCC1	41	-	.	.	-
COC(=O)c1cc(-c2ccc3c(c2)OCO3)nc2ccccc12	.	-	-	-	.
Cc1nc(CCNC(=O)C2CCC(=O)N(Cc3cccc(F)c3)C2)sc1C (stereo not given)	-	-	-	-	.
Cc1cc(C)n2nc(-c3cnn(C)c3C(F)(F)F)cc2n1	42.0	-	-	-	+
CN1CCN(c2ccccc2NC(=O)c2ccc(-c3ccc(Br)cc3)o2)CC1	-	-	-	-	.
O=c1[nH]cnc2nn(-c3ccccc3)nc12	.	-	-	-	.
COc1ccc(-c2nc3ccc(C(=O)NCC(OC)OC)cc3nc2-c2ccc(OC)cc2)cc1	-	-	-	-	.
Nc1nc2ccccc2n1CCOc1ccc(F)cc1	-	-	-	-	.
NNc1ccc(Cl)c(C(=O)O)c1	-	-	.	.	.
C=CCNC(=S)/N=c1/ccccn1CCC	51	-	?	-	-
CC/C(=N\NC(=O)c1nnn(-c2nonc2N)c1-c1cccc(OC)c1)c1ccc(C)cc1	-	-	-	-	.
Nc1ccc(C(=O)N2CCCC2)cc1	-	-	-	-	.
O=C(O)CN1CCNCCN(CC(=O)O)CCNCC1	-	.	-	-	.
OCCNc1ncnc2c1ncn2[C@H]1CN(Cc2ccc(Cl)cc2)C[C@@H](CO)O1	-	.	.	.	.
Cc1cccc(NC(=O)CSc2nnc(CNC(=O)c3ccc(S(=O)(=O)N(C)C)cc3)n2-c2ccccc2)c1	-	-	-	-	.
O=C1CCC/C(=N\NC(=O)c2ccc(CSc3cccc4cccnc34)cc2)C1	46	-	-	-	-
Cc1cc2cc3c(cc2nc1SCC(=O)OC(C)C)OCO3	-	-	-	78.2	.
CN(C)CCNc1ncnc2c1ncn2[C@H]1CN(Cc2ccco2)C[C@@H](CO)O1	-	.	.	.	.
SMILES	Neddylation inh	UBC13 inh	SR-BI uptake up	SR-BI HDL uptake	Neddyl conf
C=CCOc1ccccc1CNc1ccc2[nH]c(=O)[nH]c2c1	47.9	-	-	-	-
CC(C)c1cc(C(=O)OCC(=O)N2CCN(C(=O)c3ccco3)CC2)c(O)c(C(C)C)c1	34	-	-	-	-
N#Cc1c(NC(=O)CSc2ncn[nH]2)sc2c1CCCC2	-	-	-	-	.
COc1ccc2cc3cc(C(=O)NCCCN4CCc5ccccc5C4)sc3nc2c1	47	-	-	-	+
Clc1ccc(-c2nnc(-c3ccccc3)nc2-c2c[nH]c3ccccc23)cc1	-	-	-	-	.
O=C(N/N=C/c1ccccc1Br)c1ccc(CSc2cccc3cccnc23)cc1	-	-	-	-	.
CCCc1c(C)[nH]c2nc3ccccc3n2c1=O	46.3	-	-	-	-
CCCNC(=O)C1(C)CCN(Cc2ccc(-c3ccccc3)o2)C1 (stereo not given)	-	.	.	.	.
O=C(NCCc1ccc(Cl)cc1Cl)C1=CC=CN2CCS(=O)(=O)N=C12	53.3	-	-	-	+
Cc1ccc(-c2cc3nc(C)cc(C)n3n2)cc1	47.4	-	-	-	-
CN(Cc1ccc(Cl)c(Cl)c1)C(C(=O)NCc1ccccc1)c1ccc(C(F)(F)F)cc1 (stereo not given)	-	.	.	.	.
COc1ccc(/C=N/NC(=O)c2cc(-c3ccc(C)cc3C)nc3ccccc23)cc1COC(C)=O	.	-	-	-	.
COc1ccc(C2CC(c3ccc(OC)cc3)n3nc(NC(=O)c4ccco4)nc3N2)cc1 (stereo not given)	38.8	-	-	-	-

Screens: PubChem BioAssay, several laboratories
